Test results as given in ChEMBL document CHEMBL1138632, “Identification and structure-activity relationship studies of 3-methylene-2-norbornanone as potent anti-proliferative agents presumably working through p53 mediated apoptosis” (2004).

Tests used:
CAKI-1 [1] = experiment: Lethal concentration required to kill 50% Caki-1 cells of the human renal carcinoma with non-mutant wt p53; type: functional; conditions: read-out: LC50 (the source's name)
In short: (§1)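 Cells (Caki-1 renal carcinoma with wild-type p53 as negative control; C33A cervical and Ramos RA1 lymphocyte lines with mutant p53) plated sub-confluent at 1 × 10⁵ cells/mL in RPMI with 10% FBS. Compounds added at 0.001–100 for 72 h, with a positive control and a vehicle negative control. LC50 is the concentration killing 50% of cells.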

[2] = Lethal concentration required to kill 50% Ramos RA1 cells of the human lymphocyte with a mutation at Asp 254; type: functional; conditions: read-out: LC50 (the source's name); in short: as §1
CAKI-1 [3] = experiment: Fold selectivity expressed as ratio of LC50 for Caki cells with non-mutant p53 to LC50 for Ramos RA1 cells with a mutation at Asp 254; type: functional, Homo sapiens
In short: (§2)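 Selectivity is the fold ratio of the Caki-1 (wild-type p53) LC50 to the mutant-p53 line LC50 (C33A or Ramos RA1). LC50s come from the 72 h anti-proliferation assay in RPMI/10% FBS, 0.001–100 range. Values are means of three experiments.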

CAKI-1 [4] = experiment: Fold selectivity expressed as ratio of LC50 for Caki cells with non-mutant p53 to LC50 for C33A cells with a mutation at Cys 273; type: functional, Homo sapiens; in short: as §2

SMILES: C=C1Cc2cc(OC)ccc2C1=O
- CC50 (CAKI-1 [1]): 30.5 µM
- CC50 [2]: 3.2 µM
- Fold selectivity (CAKI-1 [3]): 9.53
- Fold selectivity (CAKI-1 [4]): 1.45

SMILES: C=C1C2CCC(C2)C1O (stereo not drawn)
- CC50 (CAKI-1 [1]): 805 µM
- CC50 [2]: 805 µM
- Fold selectivity (CAKI-1 [3]): 1
- Fold selectivity (CAKI-1 [4]): 3.9

SMILES: C=C1/C(=N/O)C2CCC1C2 (stereo not drawn)
- CC50 (CAKI-1 [1]): > 728 µM

SMILES: C=C1C(=O)C2CC1C1CCCC21 (stereo not drawn)
- CC50 (CAKI-1 [1]): 271 µM
- CC50 [2]: 35 µM
- Fold selectivity (CAKI-1 [3]): 7.74
- Fold selectivity (CAKI-1 [4]): 10.15

SMILES: C=C1CCc2cc(OC)c(OC)cc2C1=O
- CC50 (CAKI-1 [1]): 15.9 µM
- CC50 [2]: 4.9 µM
- Fold selectivity (CAKI-1 [3]): 3.24
- Fold selectivity (CAKI-1 [4]): 0.7

SMILES: C=C1C(=O)[C@@]2(C)CC[C@H]1C2(C)C
- CC50 (CAKI-1 [1]): 609 µM
- CC50 [2]: 609 µM
- Fold selectivity (CAKI-1 [3]): 1
- Fold selectivity (CAKI-1 [4]): 3.29

SMILES: C=C1CCc2ccccc2C1=O
- CC50 (CAKI-1 [1]): 30.6 µM
- CC50 [2]: 12.9 µM
- Fold selectivity (CAKI-1 [3]): 2.37
- Fold selectivity (CAKI-1 [4]): 1.1

SMILES: C=C1C(=O)C2(C(=O)NCc3ccc(OC)cc3)CCC1C2(C)C (stereo not drawn)
- CC50 (CAKI-1 [1]): 120 µM
- CC50 [2]: 15.9 µM
- Fold selectivity (CAKI-1 [3]): 7.55
- Fold selectivity (CAKI-1 [4]): 7.31

SMILES: C=C1CCOC1=O [TULIPALINE A]
- CC50 (CAKI-1 [1]): 55.4 µM
- CC50 [2]: 39.3 µM
- Fold selectivity (CAKI-1 [3]): 1.41
- Fold selectivity (CAKI-1 [4]): 1.13

SMILES: C=C1CC2CCC1C2 (stereo not drawn)
- CC50 (CAKI-1 [1]): > 924 µM
- CC50 [2]: > 924 µM

SMILES: O=C1CC2CCC1C2 (stereo not drawn)
- CC50 (CAKI-1 [1]): > 618 µM
- CC50 [2]: > 618 µM

SMILES: C=C1C(=O)C2(CS(=O)(=O)NCc3ccc(OC)cc3)CCC1C2(C)C (stereo not drawn)
- CC50 (CAKI-1 [1]): 190 µM
- CC50 [2]: 69.9 µM
- Fold selectivity (CAKI-1 [3]): 2.72
- Fold selectivity (CAKI-1 [4]): 1.93

SMILES: C=C1C(=O)C2(C(=O)OC)CCC1C2(C)C (stereo not drawn)
- CC50 (CAKI-1 [1]): 36 µM
- CC50 [2]: 26.4 µM
- Fold selectivity (CAKI-1 [3]): 1.36
- Fold selectivity (CAKI-1 [4]): 1.54

SMILES: C=C1C(=O)C2(C(=O)Nc3ccc(OC)cc3)CCC1C2(C)C (stereo not drawn)
- CC50 (CAKI-1 [1]): 108 µM
- CC50 [2]: 14.3 µM
- Fold selectivity (CAKI-1 [3]): 7.55
- Fold selectivity (CAKI-1 [4]): 7.11

SMILES: C=C1C2=NS(=O)(=O)CC23CCC1C3(C)C (stereo not drawn)
- CC50 (CAKI-1 [1]): 15.9 µM
- CC50 [2]: 2.1 µM
- Fold selectivity (CAKI-1 [3]): 7.57
- Fold selectivity (CAKI-1 [4]): 6.36

SMILES: O=C1C2CCN(CC2)C1(CO)CO
- CC50 (CAKI-1 [1]): 162 µM
- CC50 [2]: 17.2 µM
- Fold selectivity (CAKI-1 [3]): 9.42
- Fold selectivity (CAKI-1 [4]): 6.4

SMILES: CC(C)=C1CC[C@H](C)CC1=O
- CC50 (CAKI-1 [1]): 657 µM
- CC50 [2]: 509 µM
- Fold selectivity (CAKI-1 [3]): 1.29
- Fold selectivity (CAKI-1 [4]): 1.83

SMILES: C=C1C(=O)C2CCC1C2 (stereo not drawn)
- CC50 (CAKI-1 [1]): 109 µM
- CC50 [2]: 8.28 µM
- Fold selectivity (CAKI-1 [3]): 13.16
- Fold selectivity (CAKI-1 [4]): 29.7

SMILES: C=C1C(=O)C2(C(=O)O)CCC1C2(C)C (stereo not drawn)
- CC50 (CAKI-1 [1]): 515 µM
- CC50 [2]: 353 µM
- Fold selectivity (CAKI-1 [3]): 1.46
- Fold selectivity (CAKI-1 [4]): 1.15

SMILES: C=C1C(=O)C2(CS(=O)(=O)NCC(C)C)CCC1C2(C)C (stereo not drawn)
- CC50 (CAKI-1 [1]): 334 µM
- CC50 [2]: 157 µM
- Fold selectivity (CAKI-1 [3]): 2.13
- Fold selectivity (CAKI-1 [4]): 1.95

SMILES: C=C1C(=O)C2(CS(=O)(=O)Nc3ccc(OC)cc3)CCC1C2(C)C (stereo not drawn)
- CC50 (CAKI-1 [1]): 114 µM
- CC50 [2]: 12.7 µM
- Fold selectivity (CAKI-1 [3]): 8.98
- Fold selectivity (CAKI-1 [4]): 8.51

SMILES: C=C1C(=O)C2CCC1(C)C2(C)C (stereo not drawn)
- CC50 (CAKI-1 [1]): 609 µM
- CC50 [2]: 609 µM
- Fold selectivity (CAKI-1 [3]): 1
- Fold selectivity (CAKI-1 [4]): 1

SMILES: C=C1C(=O)C2(C(=O)NCC(C)C)CCC1C2(C)C (stereo not drawn)
- CC50 (CAKI-1 [1]): 171 µM
- CC50 [2]: 21.5 µM
- Fold selectivity (CAKI-1 [3]): 7.95
- Fold selectivity (CAKI-1 [4]): 8.07

SMILES: C=C1CCc2cc(OC)ccc2C1=O
- CC50 (CAKI-1 [1]): 16.2 µM
- CC50 [2]: 1.8 µM
- Fold selectivity (CAKI-1 [3]): 9
- Fold selectivity (CAKI-1 [4]): 0.65

SMILES: COc1ccc(/C=C/c2nc(NCCCN(C)C)c3ccccc3n2)cc1
- CC50 (CAKI-1 [1]): 9.3 µM
- CC50 [2]: 14.3 µM
- Fold selectivity (CAKI-1 [3]): 0.65
- Fold selectivity (CAKI-1 [4]): 0.69
